Reference: ChEMBL document CHEMBL1123792, “Nonsteroidal cardiotonics. 1. 2-Pyridyl-6,7-dihydro-3H,5H-pyrrolo[2,3-f]benzimidazol-6-ones, a novel class of cardiotonic agents” (1987)

Experiments:
Canis familiaris [1] = test: Maximum increase in dP/dt recorded in mmHg/s at the dose 3.0 mg/kg administered intravenously in dog; type: functional, Canis lupus familiaris; parameters: unit not given here; settings: route intravenous
Summary of the method: (§1)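 Conscious mongrel dogs (both sexes, 25–30 kg), chronically instrumented via left thoracotomy, used ≥10 days after surgery. Femoral artery BP, Millar tip LV pressure, femoral vein injection. dP/dt taken at LVP 60 mmHg. Increasing iv doses 10 min apart, readings every 10 min. ED1.5 = dose raising dP/dt by 1500 mmHg/s; max = peak rise from control; usually mean of four.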

Rattus norvegicus [2] = test: Maximum increase in dP/dt recorded in mmHg/s at the dose 3.0 mg/kg administered intravenously in rat.; type: functional; settings: route intravenous
Summary of the method: (§2)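 Anesthetized rats, dP/dt50, BP and HR (HR from LVP by pulse counter) recorded continuously. Increasing single bolus doses into jugular vein, 0.5 mL/kg, 10 min apart. Values read 10 min post-injection as steady state, not 1–3 min peak. ED1.5 = dose raising dP/dt50 by 1500 mmHg/s; max = peak rise from control; usually mean of four.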

Canis familiaris [3] = test: Effective dose required to produce an increase in dP/dt50, blood pressure by 1500 mmHg/s was determined in dog by intravenous administration; type: functional, Canis lupus familiaris; summary of the method: as §1
Felis catus [4] = test: Effective dose required to produce an increase in dP/dt50, blood pressure by 1500 mmHg/s was determined in cat by intravenous administration; type: functional
Summary of the method: (§3)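 Cats of either sex on pentobarbitone (45 mg/kg ip, then 0.1 mg/kg × min infusion), ventilated, open chest. Dextran 10 mL/kg iv, then desacetylmepitranolol 0.3 mg/kg iv for β-blockade failure. LVP/HR via Millar tip in left ventricle; BP, dP/dt50. Rising iv bolus doses 10 min apart, read at 10 min. ED1.5 = dose raising dP/dt50 by 1500 mmHg/s; usually mean of four.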

Felis catus [5] = test: Maximum increase in dP/dt recorded in mmHg/s at the dose 3.0 mg/kg administered intravenously in cat; type: functional; settings: route intravenous; summary of the method: as §3
Rattus norvegicus [6] = test: Effective dose required to produce an increase in dP/dt50, blood pressure by 1500 mmHg/s was determined in rat by intravenous administration; type: functional; summary of the method: as §2
Rattus norvegicus [7] = test: Maximum increase in dP/dt recorded in mmHg/s at the dose 10.0 mg/kg administered intravenously in rat.; type: functional; settings: route intravenous; summary of the method: as §2
Rattus norvegicus [8] = test: Maximum increase in dP/dt recorded in mmHg/s at the dose 1.0 mg/kg administered intravenously in rat.; type: functional; settings: route intravenous; summary of the method: as §2
Canis familiaris [9] = test: Maximum increase in dP/dt recorded in mmHg/s at the dose 1.0 mg/kg administered intravenously in dog; type: functional, Canis lupus familiaris; settings: route intravenous; summary of the method: as §1
Felis catus [10] = test: Maximum increase in dP/dt recorded in mmHg/s at the dose 0.1 mg/kg administered intravenously in cat; type: functional; settings: route intravenous; summary of the method: as §3
Felis catus [11] = test: Maximum increase in dP/dt recorded in mmHg/s at the dose 1.0 mg/kg administered intravenously in cat; type: functional; settings: route intravenous; summary of the method: as §3
Felis catus [12] = test: Maximum increase in dP/dt recorded in mmHg/s at the dose 10.0 mg/kg administered intravenously in cat; type: functional; settings: route intravenous; summary of the method: as §3
Felis catus [13] = test: Maximum increase in dP/dt recorded in mmHg/s at the dose 0.3 mg/kg administered intravenously in cat; type: functional; settings: route intravenous; summary of the method: as §3
Canis familiaris [14] = test: Maximum increase in dP/dt recorded in mmHg/s at the dose in parentheses administered intravenously in dog; type: functional, Canis lupus familiaris; summary of the method: as §1
Rattus norvegicus [15] = test: Maximum increase in dP/dt recorded in mmHg/s at the dose 0.1 mg/kg administered intravenously in rat.; type: functional; settings: route intravenous; summary of the method: as §2

SMILES | ED1.5 (Canis familiaris [3]) | ED1.5 (Felis catus [4]) | ED1.5 (Rattus norvegicus [6]) | also measured
CCOC(=O)C1(C)C(=O)Nc2cc3[nH]c(-c4ccncc4)nc3cc21 (configuration not stated) | 0.64 mg/kg | 0.25 mg/kg | 0.09 mg/kg | Max (Canis familiaris [1]): >3.6; Max (Rattus norvegicus [2]): 4200 mmHg/s; Max (Felis catus [5]): 3700 mmHg/s
CC1(C)C(=O)Nc2cc3[nH]c(/C=C/c4cccnc4)nc3cc21 | – | – | 1.21 mg/kg | Max (Rattus norvegicus [7]): 4300 mmHg/s
CC1(C)C(=O)Nc2cc3[nH]c(-c4ccnc(Cl)c4)nc3cc21 | – | 0.07 mg/kg | 0.07 mg/kg | Max (Rattus norvegicus [8]): 3900 mmHg/s
Cc1cc(-c2nc3cc4c(cc3[nH]2)C(C)(C)C(=O)N4)ccn1 | 0.51 mg/kg | 0.03 mg/kg | 0.29 mg/kg | Max (Canis familiaris [9]): 1800 mmHg/s; Max (Felis catus [10]): 2700 mmHg/s; Max (Rattus norvegicus [8]): 2500 mmHg/s
O=C1Nc2cc3[nH]c(-c4ccncc4)nc3cc2C12CCCC2 | 0.77 mg/kg | 0.08 mg/kg | 0.2 mg/kg | Max (Canis familiaris [1]): 2.2; Max (Rattus norvegicus [2]): 3300 mmHg/s; Max (Felis catus [11]): 2800 mmHg/s
COc1nc(C)ccc1-c1nc2cc3c(cc2[nH]1)C(C)(C)C(=O)N3 | – | – | >10 mg/kg | –
Cc1[nH]c(=O)c(C#N)cc1-c1ccncc1 [MILRINONE] | 0.4 mg/kg | 0.13 mg/kg | 0.14 mg/kg | Max (Canis familiaris [9]): 2000 mmHg/s; Max (Rattus norvegicus [7]): 3400 mmHg/s; Max (Felis catus [12]): 3000 mmHg/s
CC1(C)C(=O)Nc2cc3[nH]c(CCc4ccncc4)nc3cc21 | – | – | >10 mg/kg | –
CC(C)CC1C(=O)Nc2cc3[nH]c(-c4ccncc4)nc3cc21 (configuration not stated) | – | – | >3 mg/kg | –
O=C1Nc2cc3[nH]c(-c4ccncc4)nc3cc2C1C1CCCC1 (configuration not stated) | – | – | >10 mg/kg | –
CCC1(CC)C(=O)Nc2cc3[nH]c(-c4ccncc4)nc3cc21 | – | – | >3 mg/kg | Max (Rattus norvegicus [7]): 1900 mmHg/s
CCC1C(=O)Nc2cc3[nH]c(-c4ccncc4)nc3cc21 (configuration not stated) | 0.09 mg/kg | 0.04 mg/kg | 0.06 mg/kg | Max (Canis familiaris [9]): 2300 mmHg/s; Max (Rattus norvegicus [2]): 4500 mmHg/s; Max (Felis catus [13]): 2500 mmHg/s
CC(C)C1C(=O)Nc2cc3[nH]c(-c4ccncc4)nc3cc21 (configuration not stated) | – | – | >3 mg/kg | Max (Rattus norvegicus [7]): 2200 mmHg/s
CCC1C(=O)Nc2cc3[nH]c(-c4cccnc4)nc3cc21 (configuration not stated) | – | 0.15 mg/kg | 0.39 mg/kg | Max (Rattus norvegicus [7]): 4000 mmHg/s; Max (Felis catus [11]): 2300 mmHg/s
CC1(C)C(=O)Nc2cc3[nH]c(-c4cc[n+]([O-])cc4)nc3cc21 | 0.44 mg/kg | – | 0.03 mg/kg | Max (Canis familiaris [14]): 1800 mmHg/s; Max (Rattus norvegicus [8]): 4900 mmHg/s
CC1C(=O)Nc2cc3[nH]c(-c4ccncc4)nc3cc21 (configuration not stated) | 0.58 mg/kg | 0.01 mg/kg | 0.02 mg/kg | Max (Canis familiaris [1]): 1.7; Max (Felis catus [10]): 2500 mmHg/s; Max (Rattus norvegicus [8]): 4400 mmHg/s
CC1C(=O)Nc2cc3[nH]c(-c4cccnc4)nc3cc21 (configuration not stated) | 0.08 mg/kg | 0.03 mg/kg | 0.06 mg/kg | Max (Canis familiaris [9]): 2400 mmHg/s; Max (Rattus norvegicus [2]): 4600 mmHg/s; Max (Felis catus [13]): 2300 mmHg/s
Cc1ccc(-c2nc3cc4c(cc3[nH]2)C(C)(C)C(=O)N4)cn1 | – | – | >3 mg/kg | –
CC1(C)C(=O)Nc2cc3[nH]c(Cc4ccncc4)nc3cc21 | – | 0.6 mg/kg | 1.14 mg/kg | Max (Rattus norvegicus [7]): 4100 mmHg/s; Max (Felis catus [12]): 3800 mmHg/s
CC1(C)C(=O)Nc2cc3[nH]c(-c4cccnc4)nc3cc21 | 0.51 mg/kg | 0.02 mg/kg | 1 mg/kg | Max (Canis familiaris [1]): 2.5; Max (Rattus norvegicus [2]): 3500 mmHg/s; Max (Felis catus [13]): 3500 mmHg/s
CC1(C)C(=O)Nc2cc3[nH]c(-c4ccnc(O)c4)nc3cc21 | – | 0.21 mg/kg | 0.87 mg/kg | Max (Rattus norvegicus [7]): 3400 mmHg/s; Max (Felis catus [11]): 2400 mmHg/s
CCCCc1ccc(-c2nc3cc4c(cc3[nH]2)C(C)(C)C(=O)N4)nc1 | – | – | >3 mg/kg | –
CC1(C)C(=O)Nc2cc3[nH]c(-c4ccccn4)nc3cc21 | 1.11 mg/kg | 0.23 mg/kg | 0.96 mg/kg | Max (Canis familiaris [1]): 1.7; Max (Rattus norvegicus [2]): 2400 mmHg/s; Max (Felis catus [5]): 2700 mmHg/s
CC1(C)C(=O)Nc2cc3[nH]c(-c4ccncc4)nc3cc21 [ADIBENDAN] | 0.2 mg/kg | 0.01 mg/kg | 0.01 mg/kg | Max (Rattus norvegicus [15]): 3700 mmHg/s; Max (Canis familiaris [9]): 2000 mmHg/s; Max (Felis catus [13]): 2000 mmHg/s
CC1(C(=O)NN)C(=O)Nc2cc3[nH]c(-c4ccncc4)nc3cc21 (configuration not stated) | – | – | >10 mg/kg | –
